DYRK1A inh = blocks rat Dyrk1A kinase activity. Q63470. ADP-Glo luminescence, NFATc1 peptide. inhibition, % at 12.5 µM. hit rate 0.43% among 310,000. AID 504441;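 also: plate controls were vehicle with enzyme for no effect and no enzyme for full effect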
SR-BI DiI-HDL act = enhances SR-BI lipid uptake from DiI-HDL; CHO ldlA[mSR-BI] cells, DiI-HDL uptake fluorescence, 3 h; 100 = double the neutral-control signal; activation, % at 12.5 µM; hit rate 0.096% among 320,000;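 active = mean replicate activation of at least 60% and every replicate at or above 60%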;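 also: 0% = median plate neutral-control signal and 100% = twice that signal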
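Test system: SR-BI-overexpressing, LDLR-lacking CHO cells. Measured by: DiI fluorescence, bottom read. Medium: Ham's F12 with 0.5% BSA, HEPES 25 mM, pH 7.4. Timing: 3 h uptake period with compound, 37 °C.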
dFosB activator = enhances mouse delta FosB homodimer DNA binding | hit rate 0.99% among 340,000 | P13346 | activation, % at 25 µM | purified delta FosB, TAMRA-CDK5 oligo fluorescence polarization; percent of positive-control signal above neutral wells;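 active = mean activation above about 17%, with every replicate also reaching it, limit read from the data, passing the limit was not always enough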
SR-BI HDL uptake = mouse SR-BI HDL lipid transfer inhibition | Q61009 | ldlA[mSR-BI] CHO cells, DiI-HDL uptake fluorescence, 3 h | inhibition, % at 12.5 µM | hit rate 0.96% among 320,000 | AID 488896;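 active = mean replicate inhibition of at least 70% and a set share of replicates each scoring 70 or more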;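 also: 0% = median of neutral control wells and 100% = median of positive control wells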
CDK5 inh = inhibitors of human CDK5/p35 kinase. Q00535+Q15078. Recombinant CDK5/p35, ADP-Glo luminescence, 60 min. inhibition, % at 10 µM. hit rate 0.01% among 330,000;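 active = highest replicate inhibition of at least 50% and at least 75% of replicates reaching 50%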;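 also: plate controls were DMSO neutral control for no effect and GW8510 at 10 µM for full effect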
Target sequence (Q00535 whole entry, looked up): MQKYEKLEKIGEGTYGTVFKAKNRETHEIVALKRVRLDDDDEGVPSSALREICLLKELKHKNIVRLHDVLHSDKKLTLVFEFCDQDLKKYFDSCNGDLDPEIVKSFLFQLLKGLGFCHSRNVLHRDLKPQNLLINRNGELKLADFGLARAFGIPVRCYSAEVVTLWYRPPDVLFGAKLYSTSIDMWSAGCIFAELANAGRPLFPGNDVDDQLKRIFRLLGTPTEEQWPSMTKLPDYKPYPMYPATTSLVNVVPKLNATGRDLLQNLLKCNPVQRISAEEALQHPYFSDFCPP
Target sequence (Q15078 whole entry, looked up): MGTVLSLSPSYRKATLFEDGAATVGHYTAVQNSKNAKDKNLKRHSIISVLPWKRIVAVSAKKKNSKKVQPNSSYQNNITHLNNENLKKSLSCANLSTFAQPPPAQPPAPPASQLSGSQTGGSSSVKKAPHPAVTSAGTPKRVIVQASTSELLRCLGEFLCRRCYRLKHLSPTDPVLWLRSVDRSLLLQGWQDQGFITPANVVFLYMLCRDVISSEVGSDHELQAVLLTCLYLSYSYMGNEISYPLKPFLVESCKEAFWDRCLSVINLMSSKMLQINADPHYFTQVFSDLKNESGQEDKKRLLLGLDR
NSD2 inh = blocks human histone methyltransferase NSD2 | NSD2 peptide methylation, AlphaScreen, 120 min | O96028 | hit rate 0.54% among 310,000 | inhibition, % at 12.5 µM
* marks the source's active call; other numbers are inactive results; · = no result shown. Shown are actives, neighbours in structure and some others; about 2.5% of the full set was active somewhere. Rule as the data show it, unless noted: active = inhibition above about 50%; inactive = the rest.

SMILES	DYRK1A inh	SR-BI DiI-HDL act	dFosB activator	SR-BI HDL uptake	CDK5 inh	NSD2 inh
O=C(Nc1ccc(Cl)c(S(=O)(=O)N2CCOCC2)c1)c1ccc2c(c1)OCCO2	-4	-72	-12	72*	0	·
COC(=O)c1cc(NC(=O)c2cc(-c3ccc(OC)cc3)oc2C(F)(F)F)ccc1N1CCOCC1	·	-86	-15	86*	0	0
Cc1c(NC(=O)Nc2ccc(Cl)c(Cl)c2)sc(=S)n1C	9	-90	5	90*	-1	-1
COc1ccc(C(=O)c2cc([N+](=O)[O-])ccc2N2CCCC2)cc1	0	-70	-10	70*	2	5
Cc1cccc(C(=O)NNC(=O)c2ccc(-c3ccccc3)cc2)c1	12	-80	0	80*	1	-6
COc1ccc(NC(=O)CSc2nnc(NC(=O)c3ccco3)s2)cc1OC	-5	11	0	-11	-2	-2
Cc1ccc2c(c1)N(C)/C(=C/c1cccc[n+]1C)S2	-4	3	18*	-3	1	·
CCOC(=O)c1csc(NC(=O)c2cc(OC)c(OC)c(OC)c2)n1	8	-77	-21	77*	0	0
CCN(C(=O)COC(=O)CCOc1cc(C)ccc1C)c1c(N)n(Cc2ccccc2)c(=O)[nH]c1=O	-4	-43	-13	43	2	-3
COc1ccc(CNC(=O)c2cc(-c3ccncc3)nc3c(C)cc(C)cc23)cc1OC	·	-72	-6	72*	0	-2
O=C(O)c1ccc(NC2=C(N3CCOCC3)C(=O)c3ccccc3C2=O)cc1	1	19	2	-19	1	95*
Oc1ccccc1C=NNC(=S)NN=Cc1ccccc1O	25	-133	8	133*	5	-7
COc1cc(C(=O)Nc2nc3ccc4nc(C)sc4c3s2)cc(OC)c1OC	21	-51	6	51	5	0
COc1ccc([C@H]2CC(=O)C=C(c3ccc(CNC(=O)OC(C)(C)C)cc3)C2)cc1	9	-36	-2	36	1	·
COc1ccc(/C(C)=N\Nc2nc(-c3ccccc3)cc(=O)[nH]2)cc1	-1	-73	-2	73*	0	-2
Oc1ccccc1-c1cc(-c2ccc3c(c2)OCCO3)n[nH]1	8	-78	4	78*	1	1
COC(=O)c1ccc(Nc2cc(C)nc3ccc(C)cc23)cc1	7	20	-8	-20	1	-5
Cc1ccc(C)c(C(=O)COC(=O)c2cc([N+](=O)[O-])ccc2N2CCOCC2)c1	·	-73	-3	73*	-1	3
S=C(Nc1ccccc1Cl)N1CCCC(c2ccccc2)=N1	-6	-34	-8	34	0	-2
CC(=O)Oc1ccccc1C(=O)C=Cc1cccc([N+](=O)[O-])c1	5	-9	-6	9	2	12
Cc1ccc(S(=O)(=O)N2CCN(C(=O)CCn3nc(C)c(C)c3C)CC2)cc1	1	·	-4	·	-1	3
COc1ccc(C(=O)Nc2nc3c(s2)Cc2cc(OC)ccc2-3)cc1	2	-87	5	87*	0	12
O=C(C(=O)N1CCC(CNS(=O)(=O)c2ccccc2OC(F)(F)F)CC1)c1cc2ccccc2o1	·	·	·	·	·	-2
CC1CCCCC1NC(=O)CCCn1c(=S)[nH]c2ccccc2c1=O (centres undefined)	-3	-10	3	10	1	-4
O=C(COc1cccc2cccnc12)N/N=C/c1ccccc1O	-3	·	5	·	-1	-4
Cc1nnc(SC(C)C(=O)Nc2ncc(Cl)cc2Cl)n1Cc1ccccc1 (centres undefined)	5	-19	-4	19	-2	1
Cc1cccc(NC2=Nc3ccccc3N3C2=Nc2c(c(C)nn2-c2ccccc2)C3c2ccc(O)c(O)c2)c1 (centres undefined)	4	-103	-3	103*	0	-1
O=C(CCc1nc2ccccc2c(=O)[nH]1)Nc1cc(C(F)(F)F)ccc1N1CCCC1	10	-1	-8	1	-5	1
CC/C(C)=N\Nc1nc(-c2cc3cc(OC)ccc3oc2=O)cs1	19	-61	-13	61	0	3
Cc1c(O)ccc(C(=O)CN2CCN(c3ccccc3)CC2)c1O	6	-8	3	8	-4	4

From PubChem BioAssay
